Only some compounds are listed: those with a hit (about 1.9% of all), similar ones and a draw of the others.
Neddyl block – cullin neddylation inhibition; TR-FRET cullin neddylation, biochemical; inhibition, % at 25 µM; AID 651699; actives 0.58% (n = 360,000); in the data active means inhibition above about 36%
Target sequence (P61081 whole entry, looked up): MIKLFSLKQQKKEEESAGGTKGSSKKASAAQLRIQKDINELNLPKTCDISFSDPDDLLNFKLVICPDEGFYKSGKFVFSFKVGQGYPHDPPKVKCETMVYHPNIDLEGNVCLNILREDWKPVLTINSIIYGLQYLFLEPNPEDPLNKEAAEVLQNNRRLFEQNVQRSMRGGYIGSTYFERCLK
Target sequence (Q13564 whole entry, looked up): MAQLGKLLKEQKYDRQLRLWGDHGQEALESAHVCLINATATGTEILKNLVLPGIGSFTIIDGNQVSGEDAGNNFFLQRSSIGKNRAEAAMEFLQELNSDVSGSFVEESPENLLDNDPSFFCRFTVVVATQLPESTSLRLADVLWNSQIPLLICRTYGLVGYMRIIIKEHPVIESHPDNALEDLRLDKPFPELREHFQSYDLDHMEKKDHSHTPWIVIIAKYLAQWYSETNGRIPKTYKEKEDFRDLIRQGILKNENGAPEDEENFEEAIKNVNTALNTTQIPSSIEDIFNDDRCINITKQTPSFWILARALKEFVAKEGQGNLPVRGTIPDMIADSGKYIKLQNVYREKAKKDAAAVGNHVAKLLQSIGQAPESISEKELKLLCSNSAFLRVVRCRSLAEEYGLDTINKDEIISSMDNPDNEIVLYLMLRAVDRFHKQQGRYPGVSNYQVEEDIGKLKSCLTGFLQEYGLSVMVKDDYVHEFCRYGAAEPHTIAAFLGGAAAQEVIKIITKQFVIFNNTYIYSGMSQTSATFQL
FXN GAA850 act – increases GAA850 frataxin promoter reporter activity; activation, % at 6 µM; actives 0.56% (n = 360,000); HEK293 lucGAA850 FXN promoter luciferase reporter, 24 h; percent of 10 µM SAHA response;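 active means activation above the average of all compounds screened plus 3 SD, cutoff fixed separately per campaign, cut at about 7.5% in these data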;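 further: 0% = DMSO wells and 100% = 10 µM SAHA wells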
proCasp7 act – counter-screen: procaspase-7 (human) activation. P55210. actives 0.093% (n = 330,000). AID 463210. activation, % at 8.5 µM. recombinant procaspase-7, Ac-DEVD-pNA absorbance 405 nm; D23A/D198A/D206A triple mutant, cannot self-cleave; scale: DMSO 0, 5 µM enzyme 100;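 active means percent activation above the screen-wide mean plus 3 SD, cut at about 25% in these data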
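Assay system: Uncleavable procaspase-7 mutant enzyme | Input: 2 µM procaspase-7 mutant as dispensed | Timing: 1 h compound preincubation, 2 h substrate cleavage, 25 °C | Repeats: One well per compound | Control set: DMSO wells as 0%, DMSO with 5 µM added PC-7 as 100% | Technique: Epi-absorbance of released pNA at 405 nm, two timepoints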
proCasp3 act – procaspase-3 (human) activation. P42574. recombinant procaspase-3 D3A, Ac-DEVD-pNA absorbance 405 nm. activation, % at 8.5 µM. actives 0.11% (n = 330,000);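 active means activation above the mean of all tested compounds plus 3 SD, cut at about 21% in these data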;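 further: 0% = DMSO alone and 100% = DMSO wells spiked with extra 5 µM PC-3 D3A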
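Test system: Procaspase-3 D3A mutant; medium: Zinc-free HEPES/NaCl buffer with 0.01% Triton X-100 at pH 7.4; reagent: DEVD-pNA substrate; doses: one concentration, 8.5 µM nominal, 0.8% DMSO; times: 1 h preincubation plus 2 h reaction at 25 °C; signal: Epi-absorbance at 405 nm of released p-nitroaniline, 0 and 120 min; replicates: singlicate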
HIF act – HIF pathway transcriptional activation; U2OS HRE-luciferase reporter, luminescence; normalized: DMSO 0%, desferrioxamine 100%; activation, % at 7.5 µM (by protocol); actives 0.32% (n = 300,000); AID 1910;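 active means mean activation of at least 10% of the iron chelator positive control signal, with at least half of replicates also reaching 10%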
Calb FLC – C. albicans growth modulation with fluconazole | C. albicans CaCi-2 + fluconazole, Alamar Blue growth, 48 h | growth inhibition, % (concentration not given with the values) | actives 0.57% (n = 300,000) | AID 1979;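 active means growth inhibition above about 58% in most replicates, limit read from the data, passing the limit was not always enough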;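 further: all wells also contain fluconazole at 8 µg/ml as a sub-toxic cotreatment; 0% = median of DMSO wells and 100% = median of geldanamycin control wells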
GAA30 FXN cntr – activates GAA30 frataxin promoter, counter-screen for GAA850 activators; AID 588350; shares compounds with FXN GAA850 act; activation, % at 6 µM; actives 66% (n = 1,900); HEK293 lucGAA30 FXN promoter luciferase, 24 h; DMSO = 0%, 5 µM ipriflavone = 100%;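 active means mean activation above the mean of solvent-only control wells plus 3 SD, cut at about 22% in these data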;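 further: counterscreen of GAA850 promoter hits where activity marks nonselective or luminescence artifacts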
FXN GAA850 conf – GAA850 FXN promoter activation confirmation; shares compounds with FXN GAA850 act; HEK293 lucGAA850 FXN promoter luciferase reporter, 24 h; 100% = activation by SAHA; activation, % at 6 µM; actives 86% (n = 1,900); AID 588351;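 active means mean activation above a set limit taken from the primary screen, cut at about 8% in these data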;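 further: 0% = DMSO wells and 100% = 10 µM SAHA wells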
An asterisk follows results filed as active.

O=C(Nc1cccc(Cl)c1)c1nc[nH]c1C(=O)Nc1ccccc1F was read as FXN GAA850 act -1.7.
C=CCn1c(SC(C)C(=O)NCc2ccc3c(c2)OCO3)nc2scc(-c3ccccc3)c2c1=O (stereo not drawn) was read as Neddyl block -23.3, FXN GAA850 act 7.8*, proCasp7 act 2.0, proCasp3 act 4.9, HIF act -0.4, Calb FLC 15.3, GAA30 FXN cntr 12.0 and FXN GAA850 conf 10.2*.
`O=c1oc2ccccc2cc1-c1nc2ccccc2o1` gave Neddyl block 21.3, FXN GAA850 act 8.4*, proCasp7 act 2.4, proCasp3 act 1.1, HIF act 0.3, Calb FLC -37.4, GAA30 FXN cntr 122.2* and FXN GAA850 conf 36.9*.
COCCCNc1nc2ccccc2nc1NS(=O)(=O)c1ccc(C)cc1 was read as Neddyl block 33.5, FXN GAA850 act 2.6, proCasp7 act 5.3, proCasp3 act 8.8, HIF act -0.5 and Calb FLC 18.4.
For Cc1ccc2nc3c(cc(S(=O)(=O)c4ccccc4)c(=N)n3Cc3ccco3)c(=O)n2c1 the results were FXN GAA850 act 9.3*, proCasp7 act -2.5, proCasp3 act -7.7, HIF act 1.2, Calb FLC 2.8, GAA30 FXN cntr 22.1* and FXN GAA850 conf 6.7.
Cc1cc(C)c(C#N)c(SCc2nnc(-c3ccccc3[N+](=O)[O-])o2)n1 was read as Neddyl block -31.6, FXN GAA850 act 8.9*, proCasp7 act -5.6, proCasp3 act 6.8, HIF act 2.1, Calb FLC 52.4, GAA30 FXN cntr 108.5* and FXN GAA850 conf 40.8*.
For O=C(O)c1ccc(N2N=C(c3ccccc3)CC2c2ccccc2)cc1 (stereo not drawn) the results were Neddyl block 23.5, FXN GAA850 act 1.5, proCasp7 act -4.9, proCasp3 act 3.6, HIF act -6.3 and Calb FLC 32.9.
For CN(C)c1ccc(O)c2c1CC1CC3C(N(C)C)C(=O)C(C(N)=O)=C(O)[C@@]3(O)C(=O)C1=C2O (stereo partly drawn) the results were Neddyl block -12.5, FXN GAA850 act 25.0*, proCasp7 act -14.1, proCasp3 act -0.4, HIF act -0.2, GAA30 FXN cntr 23.6* and FXN GAA850 conf 6.5.
For Nc1nc(Nc2ccccc2)nc(N2CCCC2)c1[N+](=O)[O-] the results were Neddyl block -10.8, FXN GAA850 act 11.2*, proCasp7 act -3.0, proCasp3 act 10.9, HIF act 7.9, Calb FLC 12.4, GAA30 FXN cntr 74.9* and FXN GAA850 conf 38.8*.
For C[C@@H]1CN([C@@H](C)CO)C(=O)CCCn2nncc2CO[C@H]1CN(C)Cc1ccccc1 the results were Neddyl block -2.2 and FXN GAA850 act -0.4.
Screening COc1cc2c(cc1OC)-c1cc(NC3CCCCCC3)nc(=O)n1CC2 returned FXN GAA850 act 12.1*, proCasp7 act 4.1, proCasp3 act -8.5, HIF act -0.1, Calb FLC -14.8, GAA30 FXN cntr 26.1* and FXN GAA850 conf 12.1*.
`COc1ccc(CN2CCC[C@]3(N[C@H](c4ccc(C)cc4)[C@@H]4C(=O)N(C)C(=O)[C@@H]43)C2=O)cc1` gave Neddyl block -1.4 and FXN GAA850 act -1.6.
COc1cc(C(=O)NCc2cccc(Cl)c2)ccc1OCC(=O)N1CCOCC1 was read as Neddyl block 3.6, FXN GAA850 act 0.6, proCasp7 act 3.3, proCasp3 act 9.3, HIF act -4.6 and Calb FLC -1.6.
Screening Cc1cc(C)nc(SCc2csc(-c3ccccc3)n2)n1 returned Neddyl block -31.4, FXN GAA850 act 7.9*, proCasp7 act -0.5, proCasp3 act -3.0, HIF act 1.2, Calb FLC 4.4, GAA30 FXN cntr 114.6* and FXN GAA850 conf 39.5*.
Screening CCOC(=O)C1CCCN(S(=O)(=O)c2c(C(=O)N3CCCCC3)c(C)n(C)c2C)C1 (stereo not drawn) returned Neddyl block -1.0, FXN GAA850 act 2.0, proCasp7 act 3.7, proCasp3 act 0.3, HIF act -0.1 and Calb FLC -1.1.
Screening Cc1cc(C)c(CN2CCN(CCCn3ccc(NC(=O)OCc4ccccc4)nc3=O)CC2)c(C)c1 returned Neddyl block 10.7 and FXN GAA850 act -2.7.
Screening COc1ccc(-c2noc(-c3ccccc3Cl)n2)cc1OC returned Neddyl block -10.6, FXN GAA850 act 8.6*, proCasp7 act 1.5, proCasp3 act 1.3, HIF act 2.5, Calb FLC -7.5, GAA30 FXN cntr 112.0* and FXN GAA850 conf 40.5*.
COc1ccc(C(=O)Nc2ccccc2C(=O)N/N=C/c2ccccn2)cc1OC was read as Neddyl block -11.9, FXN GAA850 act 10.4*, proCasp7 act 2.4, proCasp3 act -5.4, HIF act 18.6*, Calb FLC -1.5, GAA30 FXN cntr -110.1 and FXN GAA850 conf -31.9.
`COc1cc(NC(=O)Cn2ncc(Cl)c(Cl)c2=O)c(C)cc1[N+](=O)[O-]` gave Neddyl block -69.5, FXN GAA850 act 11.8*, HIF act -5.4, Calb FLC 33.2, GAA30 FXN cntr -82.3 and FXN GAA850 conf -18.4.
For CNc1oc(/C=C/c2ccccc2)nc1C#N the results were FXN GAA850 act 8.3*, proCasp7 act -11.1, proCasp3 act -24.1, HIF act 2.4, Calb FLC -23.3, GAA30 FXN cntr 132.9* and FXN GAA850 conf 40.0*.
Screening Cc1ccc(Nc2nc(N)nc(CSc3nc4ccccc4s3)n2)cc1 returned Neddyl block -6.5, FXN GAA850 act 11.5*, proCasp7 act 10.2, proCasp3 act -2.4, HIF act 0.8, Calb FLC 4.8, GAA30 FXN cntr 39.6* and FXN GAA850 conf 22.0*.
Screening COC(=O)c1c(C)[nH]c(C(=O)CSc2ccc(Cl)cc2)c1C returned Neddyl block -1.8, FXN GAA850 act 8.3*, proCasp7 act 0.7, proCasp3 act -0.8, HIF act 2.7, Calb FLC 9.7, GAA30 FXN cntr 113.7* and FXN GAA850 conf 34.6*.
CC(=O)Nc1cccc(OCC(=O)Nc2sccc2C(N)=O)c1 was read as Neddyl block 0.4, FXN GAA850 act 9.8*, proCasp7 act -2.2, proCasp3 act 6.3, HIF act 1.5, Calb FLC -6.8, GAA30 FXN cntr 109.1* and FXN GAA850 conf 35.7*.
`Cc1cc(C)c2c(N)c(C(=O)Nc3ncc(C)s3)sc2n1` gave FXN GAA850 act -11.3, proCasp7 act -3.3 and proCasp3 act -12.0.
Screening O=C(NCc1ccncc1)c1csc([C@@H]2C[C@H](O)[C@@H](CO)O2)n1 returned Neddyl block -1.8 and FXN GAA850 act 1.0.
